In ChEMBL document CHEMBL1139880, “Potent and selective agonists of human melanocortin receptor 5: cyclic analogues of alpha-melanocyte-stimulating hormone” (J Med Chem, 2007):

Key:
Melanocortin receptor 3 [1] = target: T1, Melanocortin receptor 3 (Homo sapiens, UniProt P41968); assay: Agonist activity at human MC3R expressed in CHO cells assessed as cAMP accumulation at 1 uM relative to [125I]NDPalphaMSH; type: functional, cell-based
[2] = target: T2, Melanocyte-stimulating hormone receptor (Homo sapiens, UniProt Q01726); assay: Agonist activity at human melanocortin receptor 1b expressed in CHO cells assessed as cAMP accumulation at 1 uM relative to [125I]NDPalphaMSH; type: functional, cell-based
Target sequence in this assay (Q01726 whole entry, looked up): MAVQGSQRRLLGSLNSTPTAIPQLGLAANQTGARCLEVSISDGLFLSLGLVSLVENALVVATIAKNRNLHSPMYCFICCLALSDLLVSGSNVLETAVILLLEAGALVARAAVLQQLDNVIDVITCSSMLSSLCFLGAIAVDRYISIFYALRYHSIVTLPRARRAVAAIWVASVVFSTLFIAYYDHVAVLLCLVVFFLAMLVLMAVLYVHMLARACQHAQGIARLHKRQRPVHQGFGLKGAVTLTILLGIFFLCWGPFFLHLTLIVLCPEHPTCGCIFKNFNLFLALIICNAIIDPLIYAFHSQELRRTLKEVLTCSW

Melanocortin receptor 4 [3] = target: T3, Melanocortin receptor 4 (Homo sapiens, UniProt P32245); assay: Agonist activity at human MC4R expressed in CHO cells assessed as cAMP accumulation at 1 uM relative to [125I]NDPalphaMSH; type: functional, cell-based; settings: filed as agonist
T3 sequence (P32245 whole entry): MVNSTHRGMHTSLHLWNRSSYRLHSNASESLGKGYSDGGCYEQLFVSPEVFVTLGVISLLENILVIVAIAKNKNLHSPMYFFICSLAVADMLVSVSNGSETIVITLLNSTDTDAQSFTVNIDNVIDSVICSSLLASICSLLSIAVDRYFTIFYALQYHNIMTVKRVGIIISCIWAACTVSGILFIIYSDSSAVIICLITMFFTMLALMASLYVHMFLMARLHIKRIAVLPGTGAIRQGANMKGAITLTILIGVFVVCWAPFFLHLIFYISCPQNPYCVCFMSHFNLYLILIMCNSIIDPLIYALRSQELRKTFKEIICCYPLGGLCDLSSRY

Melanocortin receptor 3 [4] = target: T1, Melanocortin receptor 3; assay: Displacement of [125I]NDPalphaMSH from human cloned MC3R expressed in CHO cells; type: cell-based
Melanocortin receptor 3 [5] = target: T1, Melanocortin receptor 3; assay: Agonist activity at human MC3R expressed in CHO cells assessed as cAMP accumulation; type: functional, cell-based
Summary of the method: (§1)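 Dissociated CHO cells were spun 5 min and resuspended in Earle's balanced salt solution with 10 mM HEPES pH 7.5, 5 mM MgCl2, 1 mM glutamine and 1 mg/mL BSA. They were incubated 40 min at room temperature with compound (0.003–5000 nM) plus 0.6 mM IBMX, then lysed with 0.1 M HCl. cAMP was measured by Flashplate cAMP assay.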

Melanocortin receptor 5 [6] = target: T4, Melanocortin receptor 5 (Homo sapiens, UniProt P33032); assay: Agonist activity at human MC5R expressed in CHO cells assessed as cAMP accumulation; type: functional, cell-based
T4 sequence (P33032 whole entry): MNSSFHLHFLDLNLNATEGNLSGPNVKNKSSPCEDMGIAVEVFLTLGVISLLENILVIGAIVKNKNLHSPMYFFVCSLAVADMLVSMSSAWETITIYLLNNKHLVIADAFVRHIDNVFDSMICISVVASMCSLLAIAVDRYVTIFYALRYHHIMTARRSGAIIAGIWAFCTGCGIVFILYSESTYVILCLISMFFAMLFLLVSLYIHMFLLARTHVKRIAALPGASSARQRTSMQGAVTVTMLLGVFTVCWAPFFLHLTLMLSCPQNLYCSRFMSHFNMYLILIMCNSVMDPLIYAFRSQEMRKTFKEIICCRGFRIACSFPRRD

[7] = target: T2, Melanocyte-stimulating hormone receptor; assay: Displacement of [125I]NDPalphaMSH from human cloned melanocortin receptor 1b expressed in CHO cells; type: cell-based
Target sequence in this assay (Q01726 whole entry): as the sequence (Q01726 whole entry, looked up) above

[8] = target: T2, Melanocyte-stimulating hormone receptor; assay: Agonist activity at human melanocortin receptor 1b expressed in CHO cells assessed as cAMP accumulation; type: functional, cell-based; summary of the method: as §1
Target sequence in this assay (Q01726 whole entry): as the sequence (Q01726 whole entry, looked up) above

Melanocortin receptor 5 [9] = target: T4, Melanocortin receptor 5; assay: Displacement of [125I]NDPalphaMSH from human cloned MC5R expressed in CHO cells; type: cell-based
[10] = target: Melanocortin receptor (M4 and M5) (Homo sapiens) (UniProt P32245+P33032); assay: Selectivity for human cloned MC5R over human cloned MC4R; type: protein assay
Melanocortin receptor (M4 and M5) (Homo sapiens), sequence (P32245 whole entry, looked up): as the sequence (P32245 whole entry) above
Melanocortin receptor (M4 and M5) (Homo sapiens), sequence (P33032 whole entry, looked up): as the sequence (P33032 whole entry) above

Homo sapiens [11] = species: Homo sapiens; assay: Selectivity for human cloned MC5R over human cloned MC1bR
Homo sapiens [12] = species: Homo sapiens; assay: Selectivity for human cloned MC5R over human cloned MC3R
Melanocortin receptor 3 [13] = target: T1, Melanocortin receptor 3; assay: Agonist activity at human MC3R expressed in CHO cells assessed as cAMP accumulation at 5 uM relative to [125I]NDPalphaMSH; type: functional, cell-based
Melanocortin receptor 4 [14] = target: T3, Melanocortin receptor 4; assay: Agonist activity at human MC4R expressed in CHO cells assessed as cAMP accumulation at 5 uM relative to [125I]NDPalphaMSH; type: functional, cell-based; settings: filed as agonist
Melanocortin receptor 4 [15] = target: T3, Melanocortin receptor 4; assay: Agonist activity at human MC4R expressed in CHO cells assessed as cAMP accumulation at 10 uM relative to [125I]NDPalphaMSH; type: functional, cell-based
Melanocortin receptor 3 [16] = target: T1, Melanocortin receptor 3; assay: Agonist activity at human MC3R expressed in CHO cells assessed as cAMP accumulation at 10 uM relative to [125I]NDPalphaMSH; type: functional, cell-based
Melanocortin receptor 3 [17] = target: T1, Melanocortin receptor 3; assay: Agonist activity at human MC3R expressed in CHO cells assessed as cAMP accumulation at 2 uM relative to [125I]NDPalphaMSH; type: functional, cell-based
Melanocortin receptor 4 [18] = target: T3, Melanocortin receptor 4; assay: Agonist activity at human MC4R expressed in CHO cells assessed as cAMP accumulation at 2 uM relative to [125I]NDPalphaMSH; type: functional, cell-based; settings: filed as partial agonist
Melanocortin receptor 4 [19] = target: T3, Melanocortin receptor 4; assay: Displacement of [125I]NDPalphaMSH from human cloned MC4R expressed in CHO cells; type: cell-based
Melanocortin receptor 4 [20] = target: T3, Melanocortin receptor 4; assay: Agonist activity at human MC4R expressed in CHO cells assessed as cAMP accumulation at […] relative to [125I]NDPalphaMSH; type: functional, cell-based; settings: filed as partial agonist

T1 sequence (P41968 whole entry): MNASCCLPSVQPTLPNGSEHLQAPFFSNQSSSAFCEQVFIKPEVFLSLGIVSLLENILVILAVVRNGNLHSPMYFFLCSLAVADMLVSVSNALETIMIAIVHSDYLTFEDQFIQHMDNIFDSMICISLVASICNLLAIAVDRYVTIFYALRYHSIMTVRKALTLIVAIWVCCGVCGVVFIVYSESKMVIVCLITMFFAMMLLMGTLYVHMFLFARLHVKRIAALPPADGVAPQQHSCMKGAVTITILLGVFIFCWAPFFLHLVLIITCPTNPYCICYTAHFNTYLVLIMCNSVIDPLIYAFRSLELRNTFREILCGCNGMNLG

Row | SMILES | IC50 (Melanocortin receptor 3 [4]) | EC50 (Melanocortin receptor 5 [6]) | IC50 [7] | EC50 [8] | IC50 (Melanocortin receptor 5 [9]) | Ratio IC50 [10] | Ratio IC50 (Homo sapiens [11]) | Ratio IC50 (Homo sapiens [12]) | also measured
1 | CCCC[C@H](NC(C)=O)C(=O)N[C@H]1CC(=O)NCCCC[C@@H](C(N)=O)NC(=O)[C@H](Cc2c[nH]c3ccccc23)NC(=O)[C@@H]2CCCCN2C(=O)[C@H](Cc2ccc(-c3ccccc3)cc2)NC(=O)[C@H](c2ccccc2)NC1=O |  |  |  |  |  |  |  |  | Activity (Melanocortin receptor 3 [1]): 0%; Activity [2]: 16%; Activity (Melanocortin receptor 4 [3]): 72%
2 | CCCC[C@H](NC(C)=O)C(=O)N[C@H]1CC(=O)NCCCC[C@@H](C(N)=O)NC(=O)[C@H](Cc2c[nH]c3ccccc23)NC(=O)[C@@H]2CCCN2C(=O)[C@@H](Cc2ccc(OCC)cc2)NC(=O)[C@H](Cc2cnc[nH]2)NC1=O | > 10000 nM | 270 nM (agonist) | 430 nM (antagonist) | 60 nM (agonist) | 340 nM (antagonist) |  |  |  | EC50 (Melanocortin receptor 3 [5]): > 2500 nM
3 | CCCC[C@H](NC(C)=O)C(=O)N[C@H]1CC(=O)NCCCC[C@@H](C(N)=O)NC(=O)[C@H](Cc2c[nH]c3ccccc23)NC(=O)[C@@H]2CCCN2C(=O)[C@H](Cc2ccc(-c3ccccc3)cc2)NC(=O)[C@@H]2CC3CCCCC3N2C1=O (stereo not given in full) |  |  |  |  |  | 470 | 780 | 440 | Activity (Melanocortin receptor 3 [13]): 1%; Activity (Melanocortin receptor 4 [14]): 97%
4 | CCCC[C@H](NC(C)=O)C(=O)N[C@H]1CC(=O)NCCCC[C@@H](C(N)=O)NC(=O)[C@H](Cc2cc3ccccc3[nH]2)NC(=O)[C@@H]2CCCN2C(=O)[C@H](Cc2ccccc2)NC(=O)[C@H](Cc2cnc[nH]2)NC1=O |  |  |  |  |  |  |  |  | Activity (Melanocortin receptor 4 [15]): 7%; Activity (Melanocortin receptor 3 [16]): 5%
5 | CCCC[C@H](NC(C)=O)C(=O)N[C@H]1CC(=O)NCCCC[C@@H](C(N)=O)NC(=O)[C@H](Cc2c[nH]c3ccccc23)NC(=O)[C@@H]2CCCCN2C(=O)[C@H](Cc2ccc(-c3ccccc3)cc2)NC(=O)[C@@H]2CC3CCCCC3N2C1=O (stereo not given in full) |  |  |  |  |  | > 5000 | > 5000 | > 5000 | Activity (Melanocortin receptor 3 [17]): 5%; Activity (Melanocortin receptor 4 [18]): 40%
6 | CCCC[C@H](NC(C)=O)C(=O)N[C@H]1CC(=O)NCCCC[C@@H](C(N)=O)NC(=O)[C@H](Cc2cc3ccccc3[nH]2)NC(=O)[C@@H]2CCCN2C(=O)[C@@H](Cc2ccccc2)NC(=O)[C@H](Cc2cnc[nH]2)NC1=O |  |  |  |  |  |  |  |  | Activity (Melanocortin receptor 4 [15]): 6%; Activity (Melanocortin receptor 3 [16]): 2%
7 | CCCC[C@H](NC(C)=O)C(=O)N[C@H]1CC(=O)NCCCC[C@@H](C(N)=O)NC(=O)[C@H](Cc2c[nH]c3ccccc23)NC(=O)[C@@H]2CCCCN2C(=O)[C@@H](Cc2ccc(-c3ccccc3)cc2)NC(=O)[C@H](Cc2c[nH]cn2)NC1=O | 1400 nM (antagonist) | 0.37 nM (agonist) | 5.9 nM (antagonist) | 3.3 nM (agonist) | 0.72 nM (antagonist) |  |  |  | EC50 (Melanocortin receptor 3 [5]): 370 nM (agonist); IC50 (Melanocortin receptor 4 [19]): 570 nM (antagonist)
8 | CCCC[C@H](NC(C)=O)C(=O)N[C@H]1CC(=O)NCCCC[C@@H](C(N)=O)NC(=O)[C@H](Cc2c[nH]c3ccccc23)NC(=O)[C@@H]2CCCN2C(=O)[C@@H](Cc2ccc(-c3ccccc3)cc2)NC(=O)[C@@H]2CC3CCCCC3N2C1=O (stereo not given in full) | 4400 nM (antagonist) | 17 nM (agonist) | 7800 nM (antagonist) | > 2500 nM | 10 nM (antagonist) |  |  |  | IC50 (Melanocortin receptor 4 [19]): 4700 nM (antagonist)
9 | CCCC[C@H](NC(C)=O)C(=O)N[C@H]1CC(=O)NCCCC[C@@H](C(N)=O)NC(=O)[C@H](Cc2c[nH]c3ccccc23)NC(=O)[C@@H]2CCCCN2C(=O)[C@H](Cc2ccc(-c3ccccc3)cc2)NC(=O)[C@H](Cc2c[nH]cn2)NC1=O |  |  |  |  |  | 790 | 8 | 1940 | Activity (Melanocortin receptor 4 [20]): 41%
